Laboratory results taken from ChEMBL document CHEMBL1138502, “Discovery and biological evaluation of novel cyanoguanidine P2X(7) antagonists with analgesic activity in a rat model of neuropathic pain” (J Med Chem, 2009).

How the values were obtained:
[1] = molecular target: T1, P2X purinoceptor 7 (Homo sapiens, UniProt Q99572); test: Antagonist activity at human cloned P2X7 receptor expressed in HEK293 cells assessed as inhibition of calcium flux by FLIPR assay; type: functional, cell-based
T1 sequence (Q99572 whole entry): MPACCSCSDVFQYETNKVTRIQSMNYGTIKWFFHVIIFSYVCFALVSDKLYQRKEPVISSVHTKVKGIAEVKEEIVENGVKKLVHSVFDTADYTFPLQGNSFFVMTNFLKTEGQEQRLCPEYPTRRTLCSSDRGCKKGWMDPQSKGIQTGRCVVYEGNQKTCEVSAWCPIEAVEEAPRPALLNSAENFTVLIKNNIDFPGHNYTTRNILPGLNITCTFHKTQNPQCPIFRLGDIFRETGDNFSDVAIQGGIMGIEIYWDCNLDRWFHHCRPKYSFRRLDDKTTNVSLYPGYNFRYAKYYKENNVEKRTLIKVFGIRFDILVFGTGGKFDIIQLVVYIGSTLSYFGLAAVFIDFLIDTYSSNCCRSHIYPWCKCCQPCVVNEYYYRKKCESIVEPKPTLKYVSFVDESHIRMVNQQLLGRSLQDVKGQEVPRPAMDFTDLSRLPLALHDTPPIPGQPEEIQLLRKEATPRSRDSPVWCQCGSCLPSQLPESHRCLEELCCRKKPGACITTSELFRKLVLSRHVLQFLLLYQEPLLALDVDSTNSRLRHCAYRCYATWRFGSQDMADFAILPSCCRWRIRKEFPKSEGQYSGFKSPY
Procedure, shortened: (§1)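 Calcium influx read on a fluorometric imaging plate reader with Fluo-4 as the calcium-sensing dye. The P2X7 agonist was benzoylbenzoic ATP (BzATP). pIC50 values are the mean of two experiments unless otherwise indicated; some values are the mean of more than two experiments, with standard deviation shown.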

[2] = molecular target: T2, P2X purinoceptor 7 (Rattus norvegicus, UniProt Q64663); test: Antagonist activity at rat cloned P2X7 receptor expressed in HEK293 cells assessed as inhibition of calcium flux by FLIPR assay; type: functional, cell-based; procedure, shortened: as §1
T2 sequence (Q64663 whole entry): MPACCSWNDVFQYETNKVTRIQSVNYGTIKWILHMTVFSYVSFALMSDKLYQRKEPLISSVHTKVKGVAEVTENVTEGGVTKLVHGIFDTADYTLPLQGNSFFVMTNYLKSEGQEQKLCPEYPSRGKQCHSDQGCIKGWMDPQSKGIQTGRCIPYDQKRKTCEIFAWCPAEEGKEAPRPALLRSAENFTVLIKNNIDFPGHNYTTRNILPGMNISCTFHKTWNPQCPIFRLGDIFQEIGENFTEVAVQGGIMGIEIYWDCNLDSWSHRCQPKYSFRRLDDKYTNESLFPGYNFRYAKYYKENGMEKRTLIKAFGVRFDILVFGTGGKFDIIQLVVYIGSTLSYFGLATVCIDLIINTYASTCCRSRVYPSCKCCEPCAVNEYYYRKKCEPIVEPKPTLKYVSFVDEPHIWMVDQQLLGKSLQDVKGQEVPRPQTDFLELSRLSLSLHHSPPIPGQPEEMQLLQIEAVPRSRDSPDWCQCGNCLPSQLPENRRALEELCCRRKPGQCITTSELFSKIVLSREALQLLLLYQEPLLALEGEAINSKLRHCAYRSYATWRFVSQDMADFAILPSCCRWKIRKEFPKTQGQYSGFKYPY

| Structure (SMILES) | IC50 [1] | IC50 [2] |
| --- | --- | --- |
| COc1ccc(CC(=O)NC(N/C(=N/C#N)Nc2cc(F)ccc2F)C(C)(C)C)cc1OC (centres undefined) | 100 nM | 20 nM |
| CSc1ccc(CC(=O)NC(N=C(NC#N)Nc2ccccc2C)C(C)(C)C)cc1 (centres undefined) | 31.6 nM | 7.94 nM |
| COc1ccc(CC(=O)NC(N=C(NC#N)Nc2cccc(C)c2)C(C)(C)C)cc1OC (centres undefined) | 1000 nM | 39.8 nM |
| COc1ccc(CC(=O)NC(N/C(=N/C#N)Nc2cccc3cnccc23)C(C)(C)C)cc1OC (centres undefined) | 251 nM | 31.6 nM |
| COc1ccc(N/C(=N\C#N)NC(NC(=O)Cc2ccc(OC)c(OC)c2)C(C)(C)C)c(OC)n1 (centres undefined) | 31.6 nM | 12.6 nM |
| O=C(CC12CC3CC(CC(C3)C1)C2)Nc1ccc2[nH]ncc2c1 | 158 nM | 501 nM |
| COc1ccc(NC(=NC#N)NC(NC(=O)c2ccc(Cl)cc2)C(C)(Cl)Cl)c(OC)n1 (centres undefined) | 50.1 nM | 10 nM |
| CC(C)(C)C(NC(=O)Cc1cccc2ccccc12)NC(=NC#N)Nc1cccc2ncccc12 (centres undefined) | 31.6 nM | 31.6 nM |
| COc1ccc(CC(=O)NC(NC(=NC#N)Nc2ccccc2C)C(C)(C)C)cc1OC (single isomer, unassigned; (+)) | 63.1 nM | 12.6 nM |
| CC(Cl)(Cl)C(NC(=O)c1ccc(Cl)cc1)NC(=NC#N)Nc1cccnc1Cl (centres undefined) | 63.1 nM | 126 nM |
| COc1ccc(CC(=O)NC(N=C(NC#N)Nc2ccc(F)c(F)c2)C(C)(C)C)cc1OC (centres undefined) | 794 nM | 50.1 nM |
| COc1ccc(CC(=O)NC(N/C(=N/C#N)Nc2ccccc2C)C(C)(C)C)cc1 (centres undefined) | 63.1 nM | 31.6 nM |
| COc1ccc(C(=O)NC(N=C(NC#N)Nc2ccccc2C)C(C)(C)C)cc1OC (centres undefined) | 5010 nM | 631 nM |
| COc1ccc(CC(=O)NC(N/C(=N/C#N)Nc2cccnc2C)C(C)(C)C)cc1OC (centres undefined) | 251 nM | 158 nM |
| CSc1ccc(CC(=O)NC(N=C(NC#N)Nc2cccc3ncccc23)C(C)(C)C)cc1 (centres undefined) | 10 nM | 7.94 nM |
| COc1ccc(CC(=O)NC(N=C(NC#N)Nc2ccc(F)cc2)C(C)(C)C)cc1OC (centres undefined) | 316 nM | 20 nM |
| COc1cc(OC)cc(C(=O)NC(NC(=NC#N)Nc2cccnc2OC)C(C)(Cl)Cl)c1 (centres undefined) | 50.1 nM | 20 nM |
| COc1ccc(CC(=O)NC(NC(=NC#N)Nc2cccnc2OC)C(C)(Cl)Cl)cc1OC (centres undefined) | 31.6 nM | 7.94 nM |
| COc1ccc(CC(=O)NC(NC(=NC#N)Nc2ccccc2Cl)C(C)(C)C)cc1OC (centres undefined) | 63.1 nM | 7.94 nM |
| COc1ccc(CCC(=O)NC(N/C(=N/C#N)Nc2ccccc2C)C(C)(C)C)cc1 (centres undefined) | 398 nM | 251 nM |
| COc1cc(CC(=O)NC(N/C(=N/C#N)Nc2ccccc2C)C(C)(C)C)cc(OC)c1 (centres undefined) | 251 nM | 63.1 nM |
| Cc1ccccc1N/C(=N\C#N)NC(NC(=O)Cc1ccc(Cl)cc1)C(C)(C)C (centres undefined) | 63.1 nM | 20 nM |
| COc1ccc(CC(=O)NC(N/C(=N/C#N)Nc2c(F)cccc2F)C(C)(C)C)cc1OC (centres undefined) | 200 nM | 31.6 nM |
| COc1ccc(CC(=O)NC(N=C(NC#N)Nc2cccc(F)c2)C(C)(C)C)cc1OC (centres undefined) | 3160 nM | 79.4 nM |
| CC(C)(C)C(NC(=O)CCCc1cccnc1)N/C(=N/C#N)Nc1cccc2ncccc12 (centres undefined) | 100 nM | 39.8 nM |
| COc1ccc(CC(=O)NC(N/C(=N/C#N)Nc2ccc(F)cc2F)C(C)(C)C)cc1OC (centres undefined) | 251 nM | 10 nM |

| Structure (SMILES) | IC50 [1] | IC50 [2] |
| --- | --- | --- |
| COc1ccc(CC(=O)NC(NC(=NC#N)Nc2c(F)cc(F)cc2F)C(C)(C)C)cc1OC (centres undefined) | 100 nM | 31.6 nM |
| COc1cc(OC)cc(C(=O)NC(N=C(NC#N)Nc2ccccc2C)C(C)(C)C)c1 (centres undefined) | 2510 nM | 794 nM |
| CCCCCC(=O)NC(N=C(NC#N)Nc1ccccc1C)C(C)(C)C (centres undefined) | 794 nM | 31.6 nM |
| COc1ccc(CC(=O)NC(NC(=NC#N)Nc2ccccc2C)C(C)(C)C)cc1OC (stereo in doubt; (-)-13) | 5010 nM | 501 nM |
| COc1ccc(CC(=O)NC(N=C(NC#N)Nc2cc(C)ccc2C)C(C)(C)C)cc1OC (centres undefined) | 63.1 nM | 3.16 nM |
| Cc1ccccc1NC(=NC(NC(=O)CCCc1ccccc1)C(C)(C)C)NC#N (centres undefined) | 79.4 nM | 25.1 nM |
| CC(C)(C)C(NC(=O)Cc1ccc(C#N)cc1)N/C(=N/C#N)Nc1cccc2ncccc12 (centres undefined) | 39.8 nM | 6.31 nM |
| COc1ccc(CCCC(=O)NC(NC(=NC#N)Nc2ccccc2C)C(C)(C)C)cc1 (centres undefined) | 79.4 nM | 31.6 nM |
| COc1ccc(CC(=O)NC(N/C(=N/C#N)Nc2cccnc2Cl)C(C)(C)C)cc1OC (centres undefined) | 79.4 nM | 39.8 nM |
| COc1ccccc1NC(=NC(NC(=O)Cc1ccc(OC)c(OC)c1)C(C)(C)C)NC#N (centres undefined) | 158 nM | 25.1 nM |
| COc1ccc(CC(=O)NC(N=C(NC#N)NCc2ccccc2Cl)C(C)(C)C)cc1OC (centres undefined) | 631 nM | 200 nM |
| COc1ccc(CC(=O)NC(NC(=NC#N)Nc2cccnc2OC)C(C)(C)C)cc1OC (centres undefined) | 100 nM | 39.8 nM |
| COc1ccc(C(=O)NC(N=C(NC#N)Nc2ccccc2C)C(C)(C)C)cc1 (centres undefined) | 7940 nM | 2510 nM |
| COc1ccc(CCCC(=O)NC(N/C(=N/C#N)Nc2cccnc2C)C(C)(C)C)cc1 (centres undefined) | 50.1 nM | 100 nM |
| COc1ccc(CC(=O)NC(NC(=S)Nc2ccccc2C)C(Cl)(Cl)Cl)cc1OC (centres undefined) | 100 nM | 50.1 nM |
| Cc1ccccc1N/C(=N\C#N)NC(NC(=O)Cc1ccccc1)C(C)(C)C (centres undefined) | 31600 nM | 316 nM |
| COc1ccc(CC(=O)NC(N/C(=N/C#N)Nc2cccc(F)c2F)C(C)(C)C)cc1OC (centres undefined) | 316 nM | 100 nM |
| Cc1ccccc1N/C(=N\C#N)NC(NC(=O)Cc1ccc2c(c1)OCO2)C(C)(C)C (centres undefined) | 50.1 nM | 39.8 nM |
| COc1ccc(CC(=O)NC(N=C(NC#N)Nc2cc(Cl)ccc2F)C(C)(C)C)cc1OC (centres undefined) | 79.4 nM | 20 nM |
| CC(C)(C)C(N=C(NC#N)Nc1cccc2ncccc12)NC(=O)Cc1ccc2c(c1)OCCO2 (centres undefined) | 10 nM | 10 nM |
| CSc1ccc(CC(=O)NC(N=C(NC#N)Nc2cccnc2C)C(C)(C)C)cc1 (centres undefined) | 20 nM | 31.6 nM |
| COc1ncccc1NC(=NC#N)NC(NC(=O)c1ccc(Cl)cc1)C(C)(Cl)Cl (centres undefined) | 63.1 nM | 50.1 nM |
| COc1ccc(CCC(=O)NC(N=C(NC#N)Nc2ccccc2C)C(C)(C)C)cc1OC (centres undefined) | 200 nM | 316 nM |
| COc1ccc(CC(=O)NC(N/C(=N/C#N)Nc2cccc3cccnc23)C(C)(C)C)cc1OC (centres undefined) | 1580 nM | 158 nM |
| COc1ccc(CC(=O)NC(N=C(NC#N)Nc2ccccc2F)C(C)(C)C)cc1OC (centres undefined) | 200 nM | 12.6 nM |
| Cc1ccc(CC(=O)NC(NC(=NC#N)Nc2cccnc2C)C(C)(C)C)cc1F (centres undefined) | 63.1 nM | 200 nM |
